Test system: Fibroblast
Test: Multiplex assay against human fibroblast
Type: toxicity, cell-based
Outline: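 Live cells were stained at seeding with Hoechst33342, BioTracker Green Microtubule Cytoskeleton Dye, MitoTracker Red and Annexin V Alexa Fluor 680, then imaged on a CQ1 microscope at 37°C and 5% CO2 after compound addition. CellPathfinder machine-learning gating split cells into Hoechst high-intensity objects or normal cells. Normal cells were split into healthy, pyknosed or fragmented nuclei, and pyknosed cells into mitotic or apoptotic. Tubulin, mitochondrial-mass and membrane-permeability phenotypes are per cents of healthy-nucleus cells.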

[1] = 12 h, 1 µM, compound concentration 1 uM, replicate 1
[2] = 12 h, 1 µM, compound concentration 1 uM, replicate 2
[3] = 12 h, 10 µM, compound concentration 10 uM, replicate 1
[4] = 12 h, 10 µM, compound concentration 10 uM, replicate 2
[5] = 24 h, 1 µM, compound concentration 1 uM, replicate 1
[6] = 24 h, 1 µM, compound concentration 1 uM, replicate 2
[7] = 24 h, 10 µM, compound concentration 10 uM, replicate 1
[8] = 24 h, 10 µM, compound concentration 10 uM, replicate 2
[9] = 48 h, 1 µM, compound concentration 1 uM, replicate 1
[10] = 48 h, 1 µM, compound concentration 1 uM, replicate 2
[11] = 48 h, 10 µM, compound concentration 10 uM, replicate 1
[12] = 48 h, 10 µM, compound concentration 10 uM, replicate 2

CC(C)(C)c1cc(NC(=O)Nc2ccc(-c3cn4c(n3)sc3cc(OCCN5CCOCC5)ccc34)cc2)no1 [QUIZARTINIB]
Population Apoptotic (%) [1]: 42%
Population Fragmented Nuclei (%) [1]: 16%
Population Healthy Nuclei (%) [1]: 65%
Population Hoechst High Intensity Objects (%) [1]: 2%
Population Membrane Permeable-Phenotype (%) [1]: 0%
Population Mitochondria Different-Phenotype (%) [1]: 7%
Population Mitotic Cells (%) [1]: 57%
Population Normal (%) [1]: 97%
Population Pyknosed Nuclei (%) [1]: 17%
Population Tubulin-Different-Phenotype (%) [1]: 31%
Total Cell Count [1]: 150
Population Apoptotic (%) [2]: 41%
Population Fragmented Nuclei (%) [2]: 24%
Population Healthy Nuclei (%) [2]: 52%
Population Membrane Permeable-Phenotype (%) [2]: 1%
Population Mitochondria Different-Phenotype (%) [2]: 5%
Population Mitotic Cells (%) [2]: 58%
Population Pyknosed Nuclei (%) [2]: 23%
Population Tubulin-Different-Phenotype (%) [2]: 41%
Total Cell Count [2]: 137
Population Apoptotic (%) [3]: 43%
Population Fragmented Nuclei (%) [3]: 34%
Population Healthy Nuclei (%) [3]: 56%
Population Hoechst High Intensity Objects (%) [3]: 3%
Population Membrane Permeable-Phenotype (%) [3]: 0%
Population Mitochondria Different-Phenotype (%) [3]: 10%
Population Mitotic Cells (%) [3]: 56%
Population Normal (%) [3]: 96%
Population Pyknosed Nuclei (%) [3]: 8%
Population Tubulin-Different-Phenotype (%) [3]: 75%
Total Cell Count [3]: 190
Population Apoptotic (%) [4]: 48%
Population Fragmented Nuclei (%) [4]: 35%
Population Healthy Nuclei (%) [4]: 45%
Population Hoechst High Intensity Objects (%) [4]: 5%
Population Membrane Permeable-Phenotype (%) [4]: 5%
Population Mitochondria Different-Phenotype (%) [4]: 5%
Population Mitotic Cells (%) [4]: 51%
Population Normal (%) [4]: 94%
Population Pyknosed Nuclei (%) [4]: 18%
Population Tubulin-Different-Phenotype (%) [4]: 70%
Total Cell Count [4]: 162
Population Apoptotic (%) [5]: 58%
Population Fragmented Nuclei (%) [5]: 14%
Population Healthy Nuclei (%) [5]: 72%
Population Hoechst High Intensity Objects (%) [5]: 1%
Population Membrane Permeable-Phenotype (%) [5]: 0%
Population Mitochondria Different-Phenotype (%) [5]: 6%
Population Mitotic Cells (%) [5]: 41%
Population Normal (%) [5]: 98%
Population Pyknosed Nuclei (%) [5]: 12%
Population Tubulin-Different-Phenotype (%) [5]: 32%
Total Cell Count [5]: 137
Population Apoptotic (%) [6]: 42%
Population Fragmented Nuclei (%) [6]: 25%
Population Healthy Nuclei (%) [6]: 61%
Population Hoechst High Intensity Objects (%) [6]: 3%
Population Membrane Permeable-Phenotype (%) [6]: 2%
Population Mitotic Cells (%) [6]: 57%
Population Normal (%) [6]: 96%
Population Pyknosed Nuclei (%) [6]: 13%
Population Tubulin-Different-Phenotype (%) [6]: 44%
Total Cell Count [6]: 152
Population Apoptotic (%) [7]: 75%
Population Fragmented Nuclei (%) [7]: 33%
Population Healthy Nuclei (%) [7]: 57%
Population Hoechst High Intensity Objects (%) [7]: 1%
Population Membrane Permeable-Phenotype (%) [7]: 0%
Population Mitochondria Different-Phenotype (%) [7]: 21%
Population Mitotic Cells (%) [7]: 25%
Population Normal (%) [7]: 98%
Population Pyknosed Nuclei (%) [7]: 8%
Population Tubulin-Different-Phenotype (%) [7]: 71%
Total Cell Count [7]: 190
Population Apoptotic (%) [8]: 39%
Population Fragmented Nuclei (%) [8]: 40%
Population Healthy Nuclei (%) [8]: 46%
Population Hoechst High Intensity Objects (%) [8]: 4%
Population Membrane Permeable-Phenotype (%) [8]: 1%
Population Mitochondria Different-Phenotype (%) [8]: 10%
Population Mitotic Cells (%) [8]: 60%
Population Normal (%) [8]: 95%
Population Pyknosed Nuclei (%) [8]: 13%
Population Tubulin-Different-Phenotype (%) [8]: 70%
Total Cell Count [8]: 179
Population Apoptotic (%) [9]: 75%
Population Fragmented Nuclei (%) [9]: 19%
Population Healthy Nuclei (%) [9]: 71%
Population Hoechst High Intensity Objects (%) [9]: 8%
Population Membrane Permeable-Phenotype (%) [9]: 0%
Population Mitochondria Different-Phenotype (%) [9]: 5%
Population Mitotic Cells (%) [9]: 25%
Population Normal (%) [9]: 91%
Population Pyknosed Nuclei (%) [9]: 9%
Population Tubulin-Different-Phenotype (%) [9]: 38%
Total Cell Count [9]: 145
Population Apoptotic (%) [10]: 42%
Population Fragmented Nuclei (%) [10]: 30%
Population Healthy Nuclei (%) [10]: 60%
Population Hoechst High Intensity Objects (%) [10]: 3%
Population Membrane Permeable-Phenotype (%) [10]: 1%
Population Mitochondria Different-Phenotype (%) [10]: 8%
Population Mitotic Cells (%) [10]: 57%
Population Normal (%) [10]: 96%
Population Tubulin-Different-Phenotype (%) [10]: 34%
Total Cell Count [10]: 158
Population Apoptotic (%) [11]: 79%
Population Fragmented Nuclei (%) [11]: 30%
Population Healthy Nuclei (%) [11]: 56%
Population Hoechst High Intensity Objects (%) [11]: 7%
Population Membrane Permeable-Phenotype (%) [11]: 0%
Population Mitochondria Different-Phenotype (%) [11]: 25%
Population Mitotic Cells (%) [11]: 20%
Population Normal (%) [11]: 92%
Population Pyknosed Nuclei (%) [11]: 13%
Population Tubulin-Different-Phenotype (%) [11]: 74%
Total Cell Count [11]: 195
Population Apoptotic (%) [12]: 60%
Population Fragmented Nuclei (%) [12]: 44%
Population Healthy Nuclei (%) [12]: 50%
Population Hoechst High Intensity Objects (%) [12]: 3%
Population Membrane Permeable-Phenotype (%) [12]: 2%
Population Mitochondria Different-Phenotype (%) [12]: 6%
Population Mitotic Cells (%) [12]: 40%
Population Normal (%) [12]: 96%
Population Pyknosed Nuclei (%) [12]: 5%
Population Tubulin-Different-Phenotype (%) [12]: 59%

Source: ChEMBL document CHEMBL5058577, “EUbOPEN Chemogenomics Library 2 (Multiplex)” (2022)
